Active and inactive are the calls of the source. The rule behind the calls is not given here.
How the values were obtained:
[1] = target: T1, Monoacylglycerol lipase ABHD6 (Mus musculus) (UniProt Q8R2Y0); experiment: Inhibition of ABHD6 in FP-rhodamine-labelled mouse brain membrane at 10 to 0.0032 uM preincubated for 30 mins followed by FP-rhodamine labelling measured after 30 mins by gel-based competitive ABPP assay; type: tissue-based
T1 sequence (whole entry): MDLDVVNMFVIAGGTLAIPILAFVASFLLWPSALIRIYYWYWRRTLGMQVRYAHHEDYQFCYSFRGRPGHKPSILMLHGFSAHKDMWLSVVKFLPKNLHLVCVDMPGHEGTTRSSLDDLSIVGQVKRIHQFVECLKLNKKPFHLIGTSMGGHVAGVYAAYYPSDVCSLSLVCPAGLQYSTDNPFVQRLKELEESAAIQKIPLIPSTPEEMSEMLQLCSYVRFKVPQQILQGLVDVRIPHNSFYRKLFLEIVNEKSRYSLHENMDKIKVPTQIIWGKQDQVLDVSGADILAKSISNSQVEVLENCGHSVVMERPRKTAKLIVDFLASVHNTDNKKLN
Summary of the method: (§1)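 Mouse brain membrane proteome (1 mg/mL) preincubated with compound for 30 min at 37 °C, then labelled with FP-rhodamine or HT-01 (1 μM final) for 30 min at 37 °C. Quenched in SDS loading buffer, run on 10% SDS-PAGE and scanned for in-gel fluorescence. Bands assigned by gel migration.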

[2] = target: T1, Monoacylglycerol lipase ABHD6 (Mus musculus); experiment: Inhibition of ABHD6 in HT-01-labelled mouse Neuro2a cell membrane at 0.003 to 0.6 uM preincubated for 30 mins followed by HT-01 labelling measured after 30 mins by gel-based competitive ABPP assay
Summary of the method: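 Neuro2A membrane proteome (1 mg/mL) preincubated with compound for 30 min at 37 °C, then labelled with HT-01 (1 μM, 30 min, 37 °C). SDS-PAGE and in-gel fluorescence scanning, with activity taken from integrated band intensity.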

[3] = target: T2, Fatty-acid amide hydrolase 1 (Mus musculus) (UniProt O08914); experiment: Inhibition of FAAH in FP-rhodamine-labelled mouse brain membrane at 0.4 to 10 uM preincubated for 30 mins followed by FP-rhodamine labelling measured after 30 mins by gel-based competitive ABPP assay; type: tissue-based; summary of the method: as §1
T2 sequence (whole entry): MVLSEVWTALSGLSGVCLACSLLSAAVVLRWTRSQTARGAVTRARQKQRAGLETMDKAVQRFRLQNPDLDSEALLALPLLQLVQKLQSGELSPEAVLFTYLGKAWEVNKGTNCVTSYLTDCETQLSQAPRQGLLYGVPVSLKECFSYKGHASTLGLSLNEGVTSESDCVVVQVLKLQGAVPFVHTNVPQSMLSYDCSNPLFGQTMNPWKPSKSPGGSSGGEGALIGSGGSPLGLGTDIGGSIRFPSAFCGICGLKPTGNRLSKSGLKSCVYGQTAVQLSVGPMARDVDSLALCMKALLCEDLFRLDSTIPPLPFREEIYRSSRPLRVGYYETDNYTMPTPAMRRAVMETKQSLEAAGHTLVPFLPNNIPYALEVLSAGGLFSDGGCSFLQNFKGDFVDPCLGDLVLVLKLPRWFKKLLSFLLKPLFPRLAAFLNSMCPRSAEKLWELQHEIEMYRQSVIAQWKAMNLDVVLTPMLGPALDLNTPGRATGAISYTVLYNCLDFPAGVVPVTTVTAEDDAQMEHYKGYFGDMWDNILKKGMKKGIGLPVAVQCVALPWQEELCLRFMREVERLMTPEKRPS

[4] = target: T1, Monoacylglycerol lipase ABHD6 (Mus musculus); experiment: Inhibition of ABHD6 in azide-rhodamine-labelled mouse Neuro2a cell membrane at 0.01 to 0.6 uM preincubated for 1 hr followed by azide-rhodamine labelling by SDS-PAGE-based in-gel fluorescence scanning assay
Summary of the method: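 Live Neuro2A cells (DMEM, 10% FBS) treated with compound for 1 hr at 37 °C, then lysed. The membrane proteome was conjugated to azide-rhodamine by click chemistry, resolved by SDS-PAGE and scanned for in-gel fluorescence.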

[5] = target: T1, Monoacylglycerol lipase ABHD6 (Mus musculus); experiment: Inhibition of ABHD6 in FP-rhodamine-labelled mouse brain membrane at 10 nM preincubated for 30 mins followed by FP-rhodamine labelling measured after 30 mins by gel-based competitive ABPP assay; type: tissue-based; summary of the method: as §1
[6] = target: T2, Fatty-acid amide hydrolase 1 (Mus musculus); experiment: Inhibition of mouse brain FAAH at 10 uM after 30 mins by FP-rhodamine ABPP-based SDS-PAGE analysis relative to control
[7] = target: T3, Monoglyceride lipase (Mus musculus) (UniProt O35678); experiment: Inhibition of MGLL in FP-rhodamine-labelled mouse brain membrane at 10 uM after 30 mins preincubated for 30 mins followed by HT-01 labelling measured after 30 mins by gel-based competitive ABPP assay; type: tissue-based; summary of the method: as §1
T3 sequence (whole entry): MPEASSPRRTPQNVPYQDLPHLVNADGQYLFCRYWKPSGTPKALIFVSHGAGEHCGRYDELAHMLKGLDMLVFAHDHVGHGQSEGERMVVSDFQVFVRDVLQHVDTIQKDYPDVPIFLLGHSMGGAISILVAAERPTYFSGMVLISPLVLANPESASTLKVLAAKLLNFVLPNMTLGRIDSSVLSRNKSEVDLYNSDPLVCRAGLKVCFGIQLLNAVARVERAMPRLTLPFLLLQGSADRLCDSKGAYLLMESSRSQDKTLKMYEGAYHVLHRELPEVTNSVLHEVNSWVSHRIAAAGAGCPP

[8] = target: T4, Diacylglycerol lipase-beta (Mus musculus) (UniProt Q91WC9); experiment: Inhibition of FP-rhodamine-labelled recombinant mouse DAGLbeta expressed in HEK293T cells at 100 nM preincubated for 30 mins followed by FP-rhodamine labelling measured after 30 mins by gel-based competitive ABPP assay; type: cell-based; conditions: HEK-293T
T4 sequence (whole entry): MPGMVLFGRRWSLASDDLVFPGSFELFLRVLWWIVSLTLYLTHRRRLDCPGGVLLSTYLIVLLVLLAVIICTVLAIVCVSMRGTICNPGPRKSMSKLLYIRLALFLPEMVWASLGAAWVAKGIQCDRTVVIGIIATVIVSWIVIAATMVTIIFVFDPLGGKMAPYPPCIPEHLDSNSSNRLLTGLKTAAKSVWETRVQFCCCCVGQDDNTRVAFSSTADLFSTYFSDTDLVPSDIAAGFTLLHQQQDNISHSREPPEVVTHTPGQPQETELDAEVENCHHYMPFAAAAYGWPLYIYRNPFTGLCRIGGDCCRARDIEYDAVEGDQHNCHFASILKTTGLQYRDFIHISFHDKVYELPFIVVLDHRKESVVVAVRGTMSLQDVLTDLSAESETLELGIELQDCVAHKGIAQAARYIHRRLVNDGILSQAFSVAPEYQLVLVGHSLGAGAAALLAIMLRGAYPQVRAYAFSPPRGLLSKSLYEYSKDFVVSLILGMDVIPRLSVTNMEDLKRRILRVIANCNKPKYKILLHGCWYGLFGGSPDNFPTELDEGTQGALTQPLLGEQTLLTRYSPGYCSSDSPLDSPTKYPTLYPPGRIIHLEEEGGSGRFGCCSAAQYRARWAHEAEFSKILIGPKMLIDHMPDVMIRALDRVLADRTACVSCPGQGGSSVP
Summary of the method: (§2)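 Mouse DAGLβ transiently overexpressed in HEK293T. Lysate diluted to 0.3 mg/mL in 50 mM HEPES pH 7.2, 100 mM NaCl, 5 mM CaCl₂, 0.1% Triton X-100, 10% DMSO. Compound preincubated 30 min at 37 °C, then 1 μM probe for 30 min at 37 °C, SDS-PAGE and in-gel fluorescence.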

[9] = target: T1, Monoacylglycerol lipase ABHD6 (Mus musculus); experiment: Inhibition of ABHD6 in FP-rhodamine-labelled mouse brain membrane at 0.01 uM after 30 mins preincubated for 30 mins followed by HT-01 labelling measured after 30 mins by gel-based competitive ABPP assay; type: tissue-based; summary of the method: as §1
[10] = target: T4, Diacylglycerol lipase-beta (Mus musculus); experiment: Inhibition of FP-rhodamine-labelled recombinant mouse DAGLbeta expressed in HEK293T cells at 10 uM preincubated for 30 mins followed by FP-rhodamine labelling measured after 30 mins by gel-based competitive ABPP assay; type: cell-based; conditions: HEK-293T; summary of the method: as §2
[11] = target: T3, Monoglyceride lipase (Mus musculus); experiment: Inhibition of mouse brain MGLL at 10 uM after 30 mins by FP-rhodamine ABPP-based mass spectrometry relative to control
[12] = target: T4, Diacylglycerol lipase-beta (Mus musculus); experiment: Inhibition of FP-rhodamine-labelled recombinant mouse DAGLbeta expressed in HEK293T cells at 1 uM preincubated for 30 mins followed by FP-rhodamine labelling measured after 30 mins by gel-based competitive ABPP assay; type: cell-based; conditions: HEK-293T; summary of the method: as §2
[13] = target: Acyl-protein thioesterase 2 (Mus musculus) (UniProt Q9WTL7); experiment: Inhibition of FP-rhodamine-labelled recombinant mouse LYPLA2 at 10 uM preincubated for 30 mins followed by FP-rhodamine labelling measured after 30 mins by gel-based competitive ABPP assay
[14] = target: Acyl-protein thioesterase 1 (Mus musculus) (UniProt P97823); experiment: Inhibition of FP-rhodamine-labelled recombinant mouse LYPLA1 at 10 uM preincubated for 30 mins followed by FP-rhodamine labelling measured after 30 mins by gel-based competitive ABPP assay
[15] = target: T1, Monoacylglycerol lipase ABHD6 (Mus musculus); experiment: Inhibition of ABHD6 in FP-rhodamine-labelled mouse brain membrane at 1 nM preincubated for 30 mins followed by FP-rhodamine labelling measured after 30 mins by gel-based competitive ABPP assay; type: tissue-based; summary of the method: as §1

Acyl-protein thioesterase 1 (Mus musculus), sequence (P97823 whole entry): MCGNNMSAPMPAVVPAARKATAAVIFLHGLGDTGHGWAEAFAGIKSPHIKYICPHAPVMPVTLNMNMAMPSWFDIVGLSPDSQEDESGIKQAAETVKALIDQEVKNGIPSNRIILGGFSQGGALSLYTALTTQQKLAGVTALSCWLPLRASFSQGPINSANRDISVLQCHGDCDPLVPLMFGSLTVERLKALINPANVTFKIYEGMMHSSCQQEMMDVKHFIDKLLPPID
Acyl-protein thioesterase 2 (Mus musculus), sequence (Q9WTL7 whole entry): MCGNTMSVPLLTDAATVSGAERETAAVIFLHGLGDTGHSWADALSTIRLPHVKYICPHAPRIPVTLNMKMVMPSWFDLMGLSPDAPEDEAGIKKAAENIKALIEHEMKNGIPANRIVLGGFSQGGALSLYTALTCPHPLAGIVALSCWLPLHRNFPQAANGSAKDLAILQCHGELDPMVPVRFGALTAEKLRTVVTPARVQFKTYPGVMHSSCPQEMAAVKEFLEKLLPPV

| Structure (SMILES) | inhibition [1] | inhibition [2] | inhibition [3] | inhibition [4] | inhibition [5] | inhibition [6] | inhibition [7] | inhibition [8] | inhibition [9] | inhibition [10] | inhibition [11] | inhibition [12] | inhibition [13] | inhibition [14] | inhibition [15] |
| --- | --- | --- | --- | --- | --- | --- | --- | --- | --- | --- | --- | --- | --- | --- | --- |
| C#CCOCCCc1ccc(C2CCCCN2C(=O)n2cc(-c3ccc(-c4ccc(OC)cc4)cc3)nn2)cc1 (racemic) | Active | Active | Active | Active | – | – | – | – | – | – | – | – | – | – | – |
| COc1ccc(-c2ccc(-c3cn(C(=O)N4CCCCC4c4ccccc4)nn3)cc2)cc1 (racemic) | – | – | – | – | 30% | Active | Active | 0% | Active | 0% | – | – | – | – | – |
| COc1ccccc1-c1ccc(-c2cn(C(=O)N3CCCCC3Cc3ccccc3)nn2)cc1 (racemic) | – | – | – | – | 89% | – | Active | 66% | Active | 100% | Active | – | – | – | – |
| COc1ccccc1-c1ccc(-c2cn(C(=O)N3CCCCC3c3ccccc3)nn2)cc1 (racemic) | – | – | – | – | 82% | Active | Active | 14% | Active | 70% | Active | – | – | – | – |
| NC(=O)c1ccc(-c2ccc(-c3cn(C(=O)N4CCCCC4c4ccccc4)nn3)cc2)cc1 (racemic) | – | – | – | – | 27% | Active | – | – | – | – | – | 0% | Active | Active | 17% |
| O=C(N1CCCCC1Cc1ccccc1)n1cc(-c2ccc(-c3cccc(CO)c3)cc2)nn1 (racemic) | – | – | – | – | 91% | – | Active | 37% | Active | 91% | – | – | – | – | – |
| O=C(N1CCCCC1c1ccccc1)n1cc(-c2ccc(-c3ccc(CO)cc3)cc2)nn1 (racemic) | – | – | – | – | 47% | Active | – | – | – | – | – | 0% | Active | Active | 18% |
| O=C(N1CCCCC1c1ccccc1)n1cc(-c2ccc(-c3ccccc3CO)cc2)nn1 (racemic) | – | – | – | – | 98% | Active | – | – | – | – | – | 0% | Active | Active | 38% |
| O=C(O)c1cccc(-c2ccc(-c3cn(C(=O)N4CCCCC4CCc4ccccc4)nn3)cc2)c1 (racemic) | – | – | – | – | 94% | Active | – | – | – | – | – | 4% | – | – | 33% |
| O=C(c1ccc(-c2ccc(-c3cn(C(=O)N4CCCCC4Cc4ccccc4)nn3)cc2)cc1)N1CCCCC1 (racemic) | – | – | – | – | 79% | – | Active | 15% | Active | 58% | – | – | – | – | – |
| O=C(c1ccc(-c2ccc(-c3cn(C(=O)N4CCCCC4c4ccccc4)nn3)cc2)cc1)N1CCCCC1 (racemic) | – | – | – | – | 94% | – | – | – | – | – | – | 0% | Active | Active | 35% |

— ChEMBL document CHEMBL3259629, “Discovery and optimization of piperidyl-1,2,3-triazole ureas as potent, selective, and in vivo-active inhibitors of α/β-hydrolase domain containing 6 (ABHD6)” (J Med Chem, 2013)
